Assay results from ChEMBL document CHEMBL4732100, “Water-soluble inhibitors of ABCG2 (BCRP) - A fragment-based and computational approach” (Eur J Med Chem, 2021).
Converted amounts (≈) assume the structure as drawn.

Biological target: T1, ABCG2 (Homo sapiens, UniProt Q9UNQ0)
T1 sequence (Q9UNQ0 whole entry): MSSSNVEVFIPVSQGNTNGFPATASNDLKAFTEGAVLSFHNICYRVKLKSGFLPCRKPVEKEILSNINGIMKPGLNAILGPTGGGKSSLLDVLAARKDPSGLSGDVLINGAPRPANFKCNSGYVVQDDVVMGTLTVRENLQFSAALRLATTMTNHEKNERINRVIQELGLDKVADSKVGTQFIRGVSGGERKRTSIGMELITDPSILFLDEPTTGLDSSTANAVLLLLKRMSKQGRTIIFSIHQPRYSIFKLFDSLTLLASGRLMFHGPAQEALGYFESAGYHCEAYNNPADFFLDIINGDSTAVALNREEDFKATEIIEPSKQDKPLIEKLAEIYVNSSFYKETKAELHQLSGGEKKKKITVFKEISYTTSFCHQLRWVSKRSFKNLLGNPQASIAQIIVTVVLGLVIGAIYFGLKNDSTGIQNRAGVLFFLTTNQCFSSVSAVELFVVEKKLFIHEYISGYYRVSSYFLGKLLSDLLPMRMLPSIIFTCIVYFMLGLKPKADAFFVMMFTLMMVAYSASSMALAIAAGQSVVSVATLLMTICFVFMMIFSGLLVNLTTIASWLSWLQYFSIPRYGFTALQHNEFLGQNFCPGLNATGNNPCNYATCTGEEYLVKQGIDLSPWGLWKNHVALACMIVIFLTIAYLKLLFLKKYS
Assay: Inhibition of human ABCG2 in human MCF7/Topo cells assessed as accumulation of substrate Hoechst […] stain at 10 uM measured after 2 hrs by fluorometric microplate reader assay relative to FTC
Format: cell-based
Conditions: read-out: Imax; call rule not given here

Row | Compound | Emax at 2 h, 10 µM [%]
1 | CCC(=O)c1ccc(-c2cn(CCN3CCOCC3)nn2)cc1NC(=O)c1cc(=O)c2ccccc2o1 | 95
2 | COC(=O)c1ccc(Br)cc1NC(=O)c1cc(=O)c2ccccc2o1 | 91
3 | CCC(=O)c1ccc(-c2cn(-c3ccc(CCN4CCc5cc(OC)c(OC)cc5C4)cc3)nn2)cc1NC(=O)c1cccc(N)n1 | 75
4 | CCC(=O)c1ccc(-c2cn(CCN3CCCC3)nn2)cc1NC(=O)c1cc(=O)c2ccccc2o1 | 70
5 | COC(=O)c1ccc(Br)cc1NC(=O)c1ccc2ccccc2n1 | 86
6 | Cc1ccc(-c2cn(CCO)nn2)c(NC(=O)c2cc(=O)c3ccccc3o2)c1 | 91
7 | CCC(=O)c1ccc(-c2cn(-c3ccc(CCN4CCc5cc(OC)c(OC)cc5C4)cc3)nn2)cc1NC(=O)c1cc(=O)c2ccccc2o1 | 65
8 | CCC(=O)c1ccc(-c2cn(-c3ccc(CCN4CCc5cc(OC)c(OC)cc5C4)cc3)nn2)cc1NC(=O)c1ccc2ccccc2c1 | 70
9 | CCC(=O)c1ccc(-c2cn(-c3ccc(CCN4CCc5cc(OC)c(OC)cc5C4)cc3)nn2)cc1NC(=O)c1cc2ccccc2o1 | 78

System: not listed separately
Assay: Kinetic solubility of compound in PBS at pH 7.4 measured after 2 hrs by turbidimetric measurement
Conditions: read-out: Kinetic_solubility

Row | Compound | solubility kinetic at 2 h [µM]
10 | CCC(=O)c1ccc(-c2cn(CC(=O)O)nn2)cc1NC(=O)c1cc(=O)c2ccccc2o1 | 10 (≈ 4.46 µg/mL)
11 | CCC(=O)c1ccc(-c2cn(CCN3CCOCC3)nn2)cc1NC(=O)c1cc(=O)c2ccccc2o1 | 10 (≈ 5.02 µg/mL)
12 | COC(=O)c1ccc(Br)cc1NC(=O)c1cc(=O)c2ccccc2o1 | 10 (≈ 4.02 µg/mL)
13 | CCC(=O)c1ccc(-c2cn(-c3ccc(CCN4CCc5cc(OC)c(OC)cc5C4)cc3)nn2)cc1NC(=O)c1cccc(N)n1 | 10 (≈ 6.32 µg/mL)
14 | CCC(=O)c1ccc(-c2cn(-c3ccc(CCN4CCc5cc(OC)c(OC)cc5C4)cc3)nn2)cc1NC(=O)c1ccc2ccccc2n1 | 3 (≈ 2 µg/mL)
15 | CCC(=O)c1ccc(-c2cn(CCN3CCCC3)nn2)cc1NC(=O)c1cc(=O)c2ccccc2o1 | 30 (≈ 14.6 µg/mL)
16 | Cc1ccc(-c2cn(CCO)nn2)c(NC(=O)c2cc(=O)c3ccccc3o2)c1 | 3 (≈ 1.17 µg/mL)
17 | CCC(=O)c1ccc(-c2cn(-c3ccc(CCN4CCc5cc(OC)c(OC)cc5C4)cc3)nn2)cc1NC(=O)c1cc(=O)c2ccccc2o1 | 7 (≈ 4.79 µg/mL)
18 | CCC(=O)c1ccc(-c2cn(-c3ccc(CCN4CCc5cc(OC)c(OC)cc5C4)cc3)nn2)cc1NC(=O)c1ccc2ccccc2c1 | 3 (≈ 2 µg/mL)
19 | CCC(=O)c1ccc(-c2cn(-c3ccc(CCN4CCc5cc(OC)c(OC)cc5C4)cc3)nn2)cc1NC(=O)c1cc2ccccc2o1 | 7 (≈ 4.59 µg/mL)

Biological target: ATP-dependent translocase ABCB1 (Homo sapiens, UniProt P08183)
Assay: Inhibition of ABCB1 in human KB-V1 cells assessed as accumulation of substrate calcein-AM stain measured after 10 mins by fluorometric microplate reader assay
Format: cell-based
Conditions: kb-v1
Procedure, shortened: (§1)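 KB-V1 cells (ABCB1-overexpressing KB variant) kept under 330 nM vinblastine. Calcein-AM accumulation read by fluorescence after intracellular cleavage to calcein. Compounds tested up to 100 µM. Inhibition is normalized to 10 µM tariquidar set to 100% (Imax). Mean ± SEM from ≥3 experiments in triplicate.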

Sequence of ATP-dependent translocase ABCB1 (P08183 whole entry): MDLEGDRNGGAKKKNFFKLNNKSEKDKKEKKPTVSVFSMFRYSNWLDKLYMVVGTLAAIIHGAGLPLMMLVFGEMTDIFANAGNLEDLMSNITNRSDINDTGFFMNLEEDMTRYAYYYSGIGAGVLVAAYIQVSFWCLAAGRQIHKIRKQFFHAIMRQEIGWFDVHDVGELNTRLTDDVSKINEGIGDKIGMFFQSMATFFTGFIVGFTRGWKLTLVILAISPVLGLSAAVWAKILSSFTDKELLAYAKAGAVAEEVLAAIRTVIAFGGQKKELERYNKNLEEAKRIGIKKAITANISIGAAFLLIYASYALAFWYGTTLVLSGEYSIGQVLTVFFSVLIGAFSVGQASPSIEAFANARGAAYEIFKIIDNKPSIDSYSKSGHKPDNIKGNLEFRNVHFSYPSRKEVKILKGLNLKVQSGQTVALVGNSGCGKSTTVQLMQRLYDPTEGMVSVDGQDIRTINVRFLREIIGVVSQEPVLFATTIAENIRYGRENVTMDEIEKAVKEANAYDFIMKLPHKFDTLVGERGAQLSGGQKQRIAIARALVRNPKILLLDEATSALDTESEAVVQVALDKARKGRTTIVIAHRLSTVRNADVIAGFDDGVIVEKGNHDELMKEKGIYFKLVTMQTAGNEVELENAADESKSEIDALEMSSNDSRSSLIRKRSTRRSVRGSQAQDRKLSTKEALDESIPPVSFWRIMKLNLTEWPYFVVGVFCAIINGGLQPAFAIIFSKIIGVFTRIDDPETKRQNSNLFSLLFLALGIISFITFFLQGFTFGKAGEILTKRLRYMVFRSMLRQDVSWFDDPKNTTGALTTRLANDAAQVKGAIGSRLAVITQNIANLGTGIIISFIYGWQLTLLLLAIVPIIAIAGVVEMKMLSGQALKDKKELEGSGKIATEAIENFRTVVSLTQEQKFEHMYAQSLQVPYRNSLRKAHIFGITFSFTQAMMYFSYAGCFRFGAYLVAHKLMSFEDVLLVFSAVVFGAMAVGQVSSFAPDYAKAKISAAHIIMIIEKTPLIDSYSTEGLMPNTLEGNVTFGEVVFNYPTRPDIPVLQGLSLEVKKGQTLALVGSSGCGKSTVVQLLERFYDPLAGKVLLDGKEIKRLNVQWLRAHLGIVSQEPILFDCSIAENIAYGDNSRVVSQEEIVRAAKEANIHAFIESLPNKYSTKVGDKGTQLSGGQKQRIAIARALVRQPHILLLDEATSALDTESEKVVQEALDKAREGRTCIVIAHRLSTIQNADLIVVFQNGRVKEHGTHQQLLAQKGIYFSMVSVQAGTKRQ

Row | Compound | IC50
20 | CCC(=O)c1ccc(-c2cn(CC(=O)O)nn2)cc1NC(=O)c1cc(=O)c2ccccc2o1 | Not Active
21 | COC(=O)c1ccc(Br)cc1NC(=O)c1cc(=O)c2ccccc2o1 | Not Active
22 | CCC(=O)c1ccc(-c2cn(-c3ccc(CCN4CCc5cc(OC)c(OC)cc5C4)cc3)nn2)cc1NC(=O)c1cccc(N)n1 | Not Active
23 | CCC(=O)c1ccc(-c2cn(-c3ccc(CCN4CCc5cc(OC)c(OC)cc5C4)cc3)nn2)cc1NC(=O)c1ccc2ccccc2n1 | Not Active
24 | CCC(=O)c1ccc(-c2cn(CCN3CCCC3)nn2)cc1NC(=O)c1cc(=O)c2ccccc2o1 | Not Active
25 | COC(=O)c1ccc(Br)cc1NC(=O)c1ccc2ccccc2n1 | Not Active
26 | Cc1ccc(-c2cn(CCO)nn2)c(NC(=O)c2cc(=O)c3ccccc3o2)c1 | Not Active
27 | CCC(=O)c1ccc(-c2cn(-c3ccc(CCN4CCc5cc(OC)c(OC)cc5C4)cc3)nn2)cc1NC(=O)c1cc(=O)c2ccccc2o1 | Not Active
28 | CCC(=O)c1ccc(-c2cn(-c3ccc(CCN4CCc5cc(OC)c(OC)cc5C4)cc3)nn2)cc1NC(=O)c1ccc2ccccc2c1 | Not Active
29 | CCC(=O)c1ccc(-c2cn(-c3ccc(CCN4CCc5cc(OC)c(OC)cc5C4)cc3)nn2)cc1NC(=O)c1cc2ccccc2o1 | Not Active
30 | COC(=O)c1ccc(-c2cn(-c3ccc(CCN4CCc5cc(OC)c(OC)cc5C4)cc3)nn2)cc1NC(=O)c1ccc2ccccc2n1 | Not Active

Same assay, conditions: read-out: IC50

Row | Compound | IC50 [nM]
31 | CCC(=O)c1ccc(-c2cn(CCN3CCOCC3)nn2)cc1NC(=O)c1cc(=O)c2ccccc2o1 | 1340

Biological target: T2, Broad substrate specificity ATP-binding cassette transporter ABCG2 (Homo sapiens, UniProt Q9UNQ0)
T2 sequence (Q9UNQ0 whole entry): T1 sequence (Q9UNQ0 whole entry)
Assay: Inhibition of human ABCG2 in human MCF7/Topo cells assessed as accumulation of substrate Hoechst […] stain measured after 2 hrs by fluorometric microplate reader assay
Format: cell-based
Conditions: mcf7/topo

Row | Compound | IC50
32 | CCC(=O)c1ccc(-c2cn(CC(=O)O)nn2)cc1NC(=O)c1cc(=O)c2ccccc2o1 | Not Active

Same assay, conditions: read-out: IC50

Row | Compound | IC50 [nM]
33 | CCC(=O)c1ccc(-c2cn(CCN3CCOCC3)nn2)cc1NC(=O)c1cc(=O)c2ccccc2o1 | 312
34 | COC(=O)c1ccc(Br)cc1NC(=O)c1cc(=O)c2ccccc2o1 | 140
35 | CCC(=O)c1ccc(-c2cn(-c3ccc(CCN4CCc5cc(OC)c(OC)cc5C4)cc3)nn2)cc1NC(=O)c1cccc(N)n1 | 82
36 | CCC(=O)c1ccc(-c2cn(CCN3CCCC3)nn2)cc1NC(=O)c1cc(=O)c2ccccc2o1 | 158
37 | COC(=O)c1ccc(Br)cc1NC(=O)c1ccc2ccccc2n1 | 1920
38 | Cc1ccc(-c2cn(CCO)nn2)c(NC(=O)c2cc(=O)c3ccccc3o2)c1 | 447
39 | CCC(=O)c1ccc(-c2cn(-c3ccc(CCN4CCc5cc(OC)c(OC)cc5C4)cc3)nn2)cc1NC(=O)c1cc(=O)c2ccccc2o1 | 80
40 | CCC(=O)c1ccc(-c2cn(-c3ccc(CCN4CCc5cc(OC)c(OC)cc5C4)cc3)nn2)cc1NC(=O)c1ccc2ccccc2c1 | 249
41 | CCC(=O)c1ccc(-c2cn(-c3ccc(CCN4CCc5cc(OC)c(OC)cc5C4)cc3)nn2)cc1NC(=O)c1cc2ccccc2o1 | 120

Biological target: ABCB1 (Homo sapiens, UniProt P08183)
Assay: Inhibition of ABCB1 in human KB-V1 cells assessed as accumulation of substrate calcein-AM stain at 10 uM measured after 10 mins by fluorometric microplate reader assay relative to Tariquidar
Format: cell-based
Conditions: probe calcein-AM, read-out: Imax
Procedure, shortened: as §1

Sequence of ABCB1 (P08183 whole entry): as above

Row | Compound | Emax at 10 min, 10 µM [%]
42 | CCC(=O)c1ccc(-c2cn(CCN3CCOCC3)nn2)cc1NC(=O)c1cc(=O)c2ccccc2o1 | 92

System: not listed separately
Assay: Thermodynamic solubility of compound in PBS at pH 7.4 […] by shake-flask method
Format: physicochemical
Conditions: buffer

Row | Compound | Therm_solubility [µM]
43 | CCC(=O)c1ccc(-c2cn(CCN3CCOCC3)nn2)cc1NC(=O)c1cc(=O)c2ccccc2o1 | 0.999
44 | COC(=O)c1ccc(Br)cc1NC(=O)c1cc(=O)c2ccccc2o1 | 0.109
45 | CCC(=O)c1ccc(-c2cn(-c3ccc(CCN4CCc5cc(OC)c(OC)cc5C4)cc3)nn2)cc1NC(=O)c1cccc(N)n1 | < 0.1
46 | CCC(=O)c1ccc(-c2cn(-c3ccc(CCN4CCc5cc(OC)c(OC)cc5C4)cc3)nn2)cc1NC(=O)c1ccc2ccccc2n1 | 0.078
47 | CCC(=O)c1ccc(-c2cn(CCN3CCCC3)nn2)cc1NC(=O)c1cc(=O)c2ccccc2o1 | 1.483
48 | Cc1ccc(-c2cn(CCO)nn2)c(NC(=O)c2cc(=O)c3ccccc3o2)c1 | < 0.1
49 | CCC(=O)c1ccc(-c2cn(-c3ccc(CCN4CCc5cc(OC)c(OC)cc5C4)cc3)nn2)cc1NC(=O)c1cc(=O)c2ccccc2o1 | 0.149
50 | CCC(=O)c1ccc(-c2cn(-c3ccc(CCN4CCc5cc(OC)c(OC)cc5C4)cc3)nn2)cc1NC(=O)c1ccc2ccccc2c1 | < 0.1
51 | CCC(=O)c1ccc(-c2cn(-c3ccc(CCN4CCc5cc(OC)c(OC)cc5C4)cc3)nn2)cc1NC(=O)c1cc2ccccc2o1 | < 0.1

System: not listed separately
Assay: Inhibition of human ABCC1 expressed in MDCK-MRP1 cells assessed as accumulation of substrate calcein-AM stain measured after 1 hr by fluorometric microplate reader assay
Format: cell-based, Canis lupus familiaris
Conditions: not given
Procedure, shortened: (§2)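 MDCK.2 cells transfected with human ABCC1 (MDCK.2-MRP1), trypsinized with 2X trypsin/EDTA for 30 min. Calcein-AM accumulation measured fluorometrically. Compounds tested up to 100 µM. Inhibition is normalized to 30 µM reversan set to 100% (Imax). Mean ± SEM from ≥3 experiments in triplicate.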

Row | Compound | IC50
52 | CCC(=O)c1ccc(-c2cn(CC(=O)O)nn2)cc1NC(=O)c1cc(=O)c2ccccc2o1 | Not Active
53 | COC(=O)c1ccc(Br)cc1NC(=O)c1cc(=O)c2ccccc2o1 | Not Active
54 | CCC(=O)c1ccc(-c2cn(-c3ccc(CCN4CCc5cc(OC)c(OC)cc5C4)cc3)nn2)cc1NC(=O)c1cccc(N)n1 | Not Active
55 | CCC(=O)c1ccc(-c2cn(CCN3CCCC3)nn2)cc1NC(=O)c1cc(=O)c2ccccc2o1 | Not Active
56 | COC(=O)c1ccc(Br)cc1NC(=O)c1ccc2ccccc2n1 | Not Active
57 | Cc1ccc(-c2cn(CCO)nn2)c(NC(=O)c2cc(=O)c3ccccc3o2)c1 | Not Active
58 | CCC(=O)c1ccc(-c2cn(-c3ccc(CCN4CCc5cc(OC)c(OC)cc5C4)cc3)nn2)cc1NC(=O)c1cc(=O)c2ccccc2o1 | Not Active
59 | CCC(=O)c1ccc(-c2cn(-c3ccc(CCN4CCc5cc(OC)c(OC)cc5C4)cc3)nn2)cc1NC(=O)c1ccc2ccccc2c1 | Not Active
60 | CCC(=O)c1ccc(-c2cn(-c3ccc(CCN4CCc5cc(OC)c(OC)cc5C4)cc3)nn2)cc1NC(=O)c1cc2ccccc2o1 | Not Active

Same assay, conditions: read-out: IC50

Row | Compound | IC50 [nM]
61 | CCC(=O)c1ccc(-c2cn(CCN3CCOCC3)nn2)cc1NC(=O)c1cc(=O)c2ccccc2o1 | 2080

System: MDCK-MRP1
Assay: Inhibition of human ABCC1 expressed in MDCK-MRP1 cells assessed as accumulation of substrate calcein-AM stain at 30 uM measured after 1 hr by fluorometric microplate reader assay relative to Reversan
Format: cell-based
Conditions: Canis lupus familiaris
Procedure, shortened: as §2

Row | Compound | Imax [%]
62 | CCC(=O)c1ccc(-c2cn(CCN3CCOCC3)nn2)cc1NC(=O)c1cc(=O)c2ccccc2o1 | 66

System: not listed separately
Assay: Cytotoxicity against human MCF7/Topo cells assessed as inhibition of cell proliferation at 1 uM measured by crystal violet based microplate reader assay
Conditions: not given
Procedure, shortened: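 MCF-7/Topo cells grown in DMEM/High with 2% (v/v) 200 mM L-glutamine and 10% FCS at 37 °C, 5% CO2, kept under 550 nM topotecan. Long-term incubation with inhibitor. Value given as corrected T/C = (T−C0)/(C−C0)·100 from absorbance; cytocidal effect (T−C0)/C0·100 when T<C0. Mean ± SEM of two to three experiments, each in octuplicate.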

Row | Compound | Activity
63 | CCC(=O)c1ccc(-c2cn(CCN3CCOCC3)nn2)cc1NC(=O)c1cc(=O)c2ccccc2o1 | Non-Toxic
